Measurements taken from ChEMBL document CHEMBL1157834, “Structure-activity relationships of carbocyclic 6-benzylthioinosine analogues as subversive substrates of Toxoplasma gondii adenosine kinase” (Bioorg Med Chem, 2010).

How the values were obtained:
Adenosine kinase = target: T1, Adenosine kinase (Toxoplasma gondii, UniProt Q9TVW2); assay: Binding affinity to Toxoplasma gondii adenosine kinase after 20 mins by radioactivity method
T1 sequence (Q9TVW2 whole entry): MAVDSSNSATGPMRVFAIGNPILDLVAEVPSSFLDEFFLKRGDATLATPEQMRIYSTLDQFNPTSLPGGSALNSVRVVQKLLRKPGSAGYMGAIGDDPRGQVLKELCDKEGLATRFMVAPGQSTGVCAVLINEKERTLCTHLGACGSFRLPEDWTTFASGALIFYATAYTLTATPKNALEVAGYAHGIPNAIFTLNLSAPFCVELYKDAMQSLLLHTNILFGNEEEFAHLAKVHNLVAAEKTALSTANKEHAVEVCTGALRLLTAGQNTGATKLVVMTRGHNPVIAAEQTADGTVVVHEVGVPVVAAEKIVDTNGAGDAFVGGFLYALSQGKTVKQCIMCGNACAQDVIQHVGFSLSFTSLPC
Summary of the method: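 Purified cloned T. gondii adenosine kinase in 50 mM Tris–Cl pH 7.4 with 2.5 mM ATP, 5 mM MgCl₂, 5 mM creatine phosphate, creatine kinase and [8-¹⁴C]adenosine (55 Ci/mol), with or without varied compound, at 37 °C under linear conditions. Stopped by boiling; adenosine and AMP separated by TLC (CHCl₃/MeOH/AcOH 102:12:6) and radioactivity quantified. Apparent Ki taken as apparent Km. ≥2 experiments in triplicate.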

Toxoplasma gondii [1] = assay: Antimicrobial activity against wild-type Toxoplasma gondii RH infected in human CRL1634 cells assessed as intracellular parasite survival at 5 uM after 18 hrs by [5,6-[…]]uracil-based scintillation counting; format: functional
Summary of the method: (§1)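 Confluent human foreskin fibroblasts (≤20 passages, RPMI-1640) plated ~5×10⁵/well for 24 h at 37 °C, 5% CO₂. Infected with isolated tachyzoites in 3% FBS medium, 1 parasite/cell, for 1 h, then washed with 10% FBS medium. Compounds in 50% ethanol added to 0–50 µM (final ethanol 2.5%). After 18 h, drug-free medium with [5,6-³H]uracil (5 µCi/mL) for 6 h. TCA precipitates collected on glass-fiber filters and counted by scintillation. Growth taken as % uptake of treated vs untreated; ≥2 experiments in triplicate.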

Toxoplasma gondii [2] = assay: Antimicrobial activity against wild-type Toxoplasma gondii RH infected in human CRL1634 cells assessed as intracellular parasite survival at 10 uM after 18 hrs by [5,6-[…]]uracil-based scintillation counting; format: functional; summary of the method: as §1
Toxoplasma gondii [3] = assay: Antimicrobial activity against wild-type Toxoplasma gondii RH infected in human CRL1634 cells assessed as intracellular parasite survival at 25 uM after 18 hrs by [5,6-[…]]uracil-based scintillation counting; format: functional; summary of the method: as §1
Toxoplasma gondii [4] = assay: Antimicrobial activity against wild-type Toxoplasma gondii RH infected in human CRL1634 cells assessed as intracellular parasite survival at 50 uM after 18 hrs by [5,6-[…]]uracil-based scintillation counting; format: functional; summary of the method: as §1
Toxoplasma gondii [5] = assay: Antimicrobial activity against adenosine kinase deficient Toxoplasma gondii TgAK-3 infected in human CRL1634 cells assessed as intracellular parasite survival at 5 uM after 18 hrs by [5,6-[…]]uracil-based scintillation counting; format: functional; summary of the method: as §1
Toxoplasma gondii [6] = assay: Antimicrobial activity against adenosine kinase deficient Toxoplasma gondii TgAK-3 infected in human CRL1634 cells assessed as intracellular parasite survival at 10 uM after 18 hrs by [5,6-[…]]uracil-based scintillation counting; format: functional; summary of the method: as §1
Toxoplasma gondii [7] = assay: Antimicrobial activity against adenosine kinase deficient Toxoplasma gondii TgAK-3 infected in human CRL1634 cells assessed as intracellular parasite survival at 25 uM after 18 hrs by [5,6-[…]]uracil-based scintillation counting; format: functional; summary of the method: as §1
Toxoplasma gondii [8] = assay: Antimicrobial activity against adenosine kinase deficient Toxoplasma gondii TgAK-3 infected in human CRL1634 cells assessed as intracellular parasite survival at 50 uM after 18 hrs by [5,6-[…]]uracil-based scintillation counting; format: functional; summary of the method: as §1
Toxoplasma gondii [9] = assay: Antimicrobial activity against Toxoplasma gondii infected in human CRL1634 cells assessed as intracellular parasite survival at 25 uM after 18 hrs by [5,6-[…]]uracil-based scintillation counting; format: functional; summary of the method: as §1
[10] = tested on: Toxoplasma gondii (RH strain); assay: Activity against Toxoplasma gondii RH in human CRL1634 cells after 18 hrs by [5,6-3H]uracil incorporation assay
Homo sapiens [11] = species on record: Homo sapiens; assay: Cytotoxicity against uninfected human CRL1634 cells assessed as cell viability at 5 uM after 48 hrs by MTT assay
Homo sapiens [12] = species on record: Homo sapiens; assay: Cytotoxicity against uninfected human CRL1634 cells assessed as cell viability at 10 uM after 48 hrs by MTT assay
[13] = target: T2, Adenosine kinase (Toxoplasma gondii) (UniProt Q9TVW2); assay: Ratio of Km for carbocyclic 6-benzylthioinosine to Km for drug for binding affinity to Toxoplasma gondii adenosine kinase after 20 mins by radioactivity method
T2 sequence (whole entry): T1 sequence (Q9TVW2 whole entry)

`O=[N+]([O-])c1cccc(CSc2ncnc3c2ncn3[C@@H]2C[C@H](CO)[C@@H](O)[C@H]2O)c1` was tested, and the Ki (Adenosine kinase) was 26.6 µM.
Work on `OC[C@H]1C[C@@H](n2cnc3c(SCc4ccccc4)ncnc32)[C@H](O)[C@@H]1O` yielded a Ki (Adenosine kinase) of 105 µM.
Work on `OC[C@H]1C[C@@H](n2cnc3c(SCc4ccc(Cl)cc4)ncnc32)[C@H](O)[C@@H]1O` yielded a Ki (Adenosine kinase) of 15.6 µM, an Activity (Toxoplasma gondii [1]) of 73% and an Activity (Toxoplasma gondii [2]) of 12%. It also gave an Activity (Toxoplasma gondii [3]) of 0%, an Activity (Toxoplasma gondii [4]) of 0% and an Activity (Toxoplasma gondii [5]) of 100%. For the same compound, the Activity (Toxoplasma gondii [6]) was 100%, the Activity (Toxoplasma gondii [7]) was 100% and the Activity (Toxoplasma gondii [8]) was 100%. The Activity (Toxoplasma gondii [9]) was 100%, the IC50 [10] was 14.5 µM and the Activity (Homo sapiens [11]) was 100%. For the same compound, the Activity (Homo sapiens [12]) was 100%.
With `OC[C@H]1C[C@@H](n2cnc3c(SCc4ccc(Cl)cc4Cl)ncnc32)[C@H](O)[C@@H]1O` the Ki (Adenosine kinase) was 60.7 µM.
`Cc1ccc(CSc2ncnc3c2ncn3[C@@H]2C[C@H](CO)[C@@H](O)[C@H]2O)cc1` showed a Ki (Adenosine kinase) of 7.5 µM, a Ratio [13] of 14 and an Activity (Toxoplasma gondii [1]) of 43%. For the same compound, the Activity (Toxoplasma gondii [2]) was 2.5%, the Activity (Toxoplasma gondii [3]) was 0% and the Activity (Toxoplasma gondii [4]) was 0%. The Activity (Toxoplasma gondii [5]) was 99%, the Activity (Toxoplasma gondii [6]) was 100% and the Activity (Toxoplasma gondii [7]) was 100%. It also gave an Activity (Toxoplasma gondii [8]) of 100%, an Activity (Toxoplasma gondii [9]) of 100% and an IC50 [10] of 11.9 µM. It also gave an Activity (Homo sapiens [11]) of 100% and an Activity (Homo sapiens [12]) of 100%.
Compound `COC(=O)c1ccc(CSc2ncnc3c2ncn3[C@@H]2C[C@H](CO)[C@@H](O)[C@H]2O)cc1` has a Ki (Adenosine kinase) of 40.9 µM.
`OC[C@H]1C[C@@H](n2cnc3c(SCc4ccccc4Cl)ncnc32)[C@H](O)[C@@H]1O` showed a Ki (Adenosine kinase) of 24.2 µM.
In the case of `OC[C@H]1C[C@@H](n2cnc3c(SCc4ccccc4F)ncnc32)[C@H](O)[C@@H]1O`, the Ki (Adenosine kinase) is reported as 54.8 µM.
`COc1ccc(CSc2ncnc3c2ncn3[C@@H]2C[C@H](CO)[C@@H](O)[C@H]2O)cc1` was tested, and the Ki (Adenosine kinase) was 62 µM.
`OC[C@H]1C[C@@H](n2cnc3c(SCc4c(F)cccc4Cl)ncnc32)[C@H](O)[C@@H]1O` was tested, and the Ki (Adenosine kinase) was 31.3 µM.
With `OC[C@H]1C[C@@H](n2cnc3c(SCc4ccc(Br)cc4)ncnc32)[C@H](O)[C@@H]1O` the Ki (Adenosine kinase) was 21.1 µM.
`Cc1ccccc1CSc1ncnc2c1ncn2[C@@H]1C[C@H](CO)[C@@H](O)[C@H]1O` gave a Ki (Adenosine kinase) of 24.9 µM.
Compound `OC[C@H]1C[C@@H](n2cnc3c(SCc4cccc(C(F)(F)F)c4)ncnc32)[C@H](O)[C@@H]1O` has a Ki (Adenosine kinase) of 22.2 µM.
`OC[C@H]1O[C@@H](n2cnc3c(SCc4ccccc4)ncnc32)[C@H](O)[C@@H]1O` [6-BENZYLTHIOINOSINE] showed a Ki (Adenosine kinase) of 14.3 µM.
With `Cc1cccc(CSc2ncnc3c2ncn3[C@@H]2C[C@H](CO)[C@@H](O)[C@H]2O)c1` the Ki (Adenosine kinase) was 26.8 µM.
`OC[C@H]1C[C@@H](n2cnc3c(SCc4ccc(F)cc4)ncnc32)[C@H](O)[C@@H]1O` gave a Ki (Adenosine kinase) of 31.9 µM.
`N#Cc1ccc(CSc2ncnc3c2ncn3[C@@H]2C[C@H](CO)[C@@H](O)[C@H]2O)cc1` gave a Ki (Adenosine kinase) of 129 µM.
`Nc1ccc(S(=O)(=O)Nc2ncccn2)cc1` [SULFADIAZINE] was tested, and the Activity (Toxoplasma gondii [1]) was 93%, the Activity (Toxoplasma gondii [2]) was 58% and the Activity (Toxoplasma gondii [3]) was 53%. For the same compound, the Activity (Toxoplasma gondii [4]) was 46%, the Activity (Toxoplasma gondii [9]) was 100% and the IC50 [10] was 27.3 µM. It also gave an Activity (Homo sapiens [11]) of 98% and an Activity (Homo sapiens [12]) of 100%.
`CS(=O)(=O)c1ccc(CSc2ncnc3c2ncn3[C@@H]2C[C@H](CO)[C@@H](O)[C@H]2O)cc1` showed a Ki (Adenosine kinase) of 73.7 µM.
`OC[C@H]1C[C@@H](n2cnc3c(SCc4ccc(Cl)c(Cl)c4)ncnc32)[C@H](O)[C@@H]1O` gave a Ki (Adenosine kinase) of 16.8 µM.
`OC[C@H]1C[C@@H](n2cnc3c(SCc4ccc(OC(F)(F)F)cc4)ncnc32)[C@H](O)[C@@H]1O` gave a Ki (Adenosine kinase) of 65.5 µM.
Compound `O=[N+]([O-])c1ccc(CSc2ncnc3c2ncn3[C@@H]2C[C@H](CO)[C@@H](O)[C@H]2O)cc1` has a Ki (Adenosine kinase) of 94.1 µM.
Work on `CCc1nc(N)nc(N)c1-c1ccc(Cl)cc1` [PYRIMETHAMINE] yielded an Activity (Toxoplasma gondii [1]) of 99%, an Activity (Toxoplasma gondii [2]) of 55% and an Activity (Toxoplasma gondii [3]) of 25%. It also gave an Activity (Toxoplasma gondii [4]) of 23%, an Activity (Toxoplasma gondii [9]) of 108% and an IC50 [10] of 16.1 µM. For the same compound, the Activity (Homo sapiens [11]) was 101% and the Activity (Homo sapiens [12]) was 100%.
`Cc1cc(C)c(CSc2ncnc3c2ncn3[C@@H]2C[C@H](CO)[C@@H](O)[C@H]2O)c(C)c1` showed a Ki (Adenosine kinase) of 63.1 µM.
